# According to ChEMBL document CHEMBL5058577, “EUbOPEN Chemogenomics Library 2 (Multiplex)” (2022):
# Non-standard residues stand in square brackets, D forms with d. Residues, ends and D or L forms follow the SMILES beside them.
# Tested on: Fibroblast
# Experiment: Multiplex assay against human fibroblast
# Assay type: toxicity, cell-based
# Outline: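 Values for tubulin, mitochondrial-mass and membrane-permeability phenotypes are per cents of cells with healthy nuclei. These cells were identified by CellPathfinder machine-learning gating of live cells that had been stained at seeding with Hoechst33342, BioTracker Green Microtubule Cytoskeleton Dye, MitoTracker Red and Annexin V Alexa Fluor 680 and imaged on a CQ1 microscope at 37°C and 5% CO2 after compound addition. The gating first set Hoechst high-intensity objects apart from normal cells, then split normal cells into healthy, pyknosed or fragmented nuclei, and pyknosed cells into mitotic or apoptotic.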
# [1] = 12 h, 1 µM, compound concentration 1 uM, replicate 1
# [2] = 12 h, 1 µM, compound concentration 1 uM, replicate 2
# [3] = 12 h, 10 µM, compound concentration 10 uM, replicate 1
# [4] = 12 h, 10 µM, compound concentration 10 uM, replicate 2
# [5] = 24 h, 1 µM, compound concentration 1 uM, replicate 1
# [6] = 24 h, 1 µM, compound concentration 1 uM, replicate 2
# [7] = 24 h, 10 µM, compound concentration 10 uM, replicate 1
# [8] = 24 h, 10 µM, compound concentration 10 uM, replicate 2
# [9] = 48 h, 1 µM, compound concentration 1 uM, replicate 1
# [10] = 48 h, 1 µM, compound concentration 1 uM, replicate 2
# [11] = 48 h, 10 µM, compound concentration 10 uM, replicate 1
# [12] = 48 h, 10 µM, compound concentration 10 uM, replicate 2
smiles,measurement,setting,value
CC(C)C[C@@H]1NC(=O)[C@@H](C(C)C)NC(=O)[C@@H]2CCCN2C(=O)[C@@H](CC(=O)O)NC(=O)[C@@H](Cc2c[nH]c3ccccc23)NC1=O [BQ-123] (cyclo(L[dW][dD]P[dV])),Population Apoptotic (%),[1],57%
same,Population Fragmented Nuclei (%),[1],18%
same,Population Healthy Nuclei (%),[1],68%
same,Population Hoechst High Intensity Objects (%),[1],0%
same,Population Membrane Permeable-Phenotype (%),[1],1%
same,Population Mitochondria Different-Phenotype (%),[1],11%
same,Population Mitotic Cells (%),[1],42%
same,Population Normal (%),[1],100%
same,Population Pyknosed Nuclei (%),[1],13%
same,Population Tubulin-Different-Phenotype (%),[1],31%
same,Total Cell Count,[1],105
same,Population Apoptotic (%),[2],21%
same,Population Fragmented Nuclei (%),[2],22%
same,Population Healthy Nuclei (%),[2],58%
same,Population Hoechst High Intensity Objects (%),[2],3%
same,Population Membrane Permeable-Phenotype (%),[2],5%
same,Population Mitochondria Different-Phenotype (%),[2],2%
same,Population Mitotic Cells (%),[2],78%
same,Population Normal (%),[2],96%
same,Population Pyknosed Nuclei (%),[2],18%
same,Total Cell Count,[2],157
same,Population Apoptotic (%),[3],48%
same,Population Fragmented Nuclei (%),[3],15%
same,Population Healthy Nuclei (%),[3],65%
same,Population Hoechst High Intensity Objects (%),[3],2%
same,Population Membrane Permeable-Phenotype (%),[3],0%
same,Population Mitochondria Different-Phenotype (%),[3],9%
same,Population Mitotic Cells (%),[3],52%
same,Population Normal (%),[3],97%
same,Population Pyknosed Nuclei (%),[3],18%
same,Population Tubulin-Different-Phenotype (%),[3],33%
same,Total Cell Count,[3],136
same,Population Apoptotic (%),[4],33%
same,Population Fragmented Nuclei (%),[4],30%
same,Population Healthy Nuclei (%),[4],48%
same,Population Membrane Permeable-Phenotype (%),[4],4%
same,Population Mitochondria Different-Phenotype (%),[4],3%
same,Population Mitotic Cells (%),[4],66%
same,Population Pyknosed Nuclei (%),[4],20%
same,Population Tubulin-Different-Phenotype (%),[4],46%
same,Total Cell Count,[4],134
same,Population Apoptotic (%),[5],53%
same,Population Fragmented Nuclei (%),[5],19%
same,Population Healthy Nuclei (%),[5],66%
same,Population Hoechst High Intensity Objects (%),[5],1%
same,Population Membrane Permeable-Phenotype (%),[5],0%
same,Population Mitochondria Different-Phenotype (%),[5],5%
same,Population Mitotic Cells (%),[5],46%
same,Population Normal (%),[5],98%
same,Population Pyknosed Nuclei (%),[5],14%
same,Population Tubulin-Different-Phenotype (%),[5],24%
same,Total Cell Count,[5],107
same,Population Apoptotic (%),[6],24%
same,Population Fragmented Nuclei (%),[6],23%
same,Population Healthy Nuclei (%),[6],57%
same,Population Hoechst High Intensity Objects (%),[6],6%
same,Population Membrane Permeable-Phenotype (%),[6],3%
same,Population Mitochondria Different-Phenotype (%),[6],3%
same,Population Mitotic Cells (%),[6],75%
same,Population Normal (%),[6],93%
same,Population Pyknosed Nuclei (%),[6],18%
same,Population Tubulin-Different-Phenotype (%),[6],25%
same,Total Cell Count,[6],166
same,Population Apoptotic (%),[7],50%
same,Population Fragmented Nuclei (%),[7],19%
same,Population Healthy Nuclei (%),[7],64%
same,Population Hoechst High Intensity Objects (%),[7],8%
same,Population Membrane Permeable-Phenotype (%),[7],1%
same,Population Mitochondria Different-Phenotype (%),[7],5%
same,Population Mitotic Cells (%),[7],50%
same,Population Normal (%),[7],91%
same,Population Pyknosed Nuclei (%),[7],15%
same,Population Tubulin-Different-Phenotype (%),[7],32%
same,Total Cell Count,[7],123
same,Population Apoptotic (%),[8],29%
same,Population Fragmented Nuclei (%),[8],27%
same,Population Healthy Nuclei (%),[8],50%
same,Population Hoechst High Intensity Objects (%),[8],0%
same,Population Membrane Permeable-Phenotype (%),[8],11%
same,Population Mitochondria Different-Phenotype (%),[8],3%
same,Population Mitotic Cells (%),[8],70%
same,Population Normal (%),[8],99%
same,Population Pyknosed Nuclei (%),[8],22%
same,Population Tubulin-Different-Phenotype (%),[8],50%
same,Population Apoptotic (%),[9],50%
same,Population Fragmented Nuclei (%),[9],18%
same,Population Healthy Nuclei (%),[9],70%
same,Population Hoechst High Intensity Objects (%),[9],3%
same,Population Membrane Permeable-Phenotype (%),[9],0%
same,Population Mitochondria Different-Phenotype (%),[9],12%
same,Population Mitotic Cells (%),[9],50%
same,Population Normal (%),[9],96%
same,Population Pyknosed Nuclei (%),[9],11%
same,Population Tubulin-Different-Phenotype (%),[9],25%
same,Total Cell Count,[9],109
same,Population Apoptotic (%),[10],52%
same,Population Fragmented Nuclei (%),[10],28%
same,Population Healthy Nuclei (%),[10],56%
same,Population Hoechst High Intensity Objects (%),[10],4%
same,Population Membrane Permeable-Phenotype (%),[10],2%
same,Population Mitochondria Different-Phenotype (%),[10],4%
same,Population Mitotic Cells (%),[10],48%
same,Population Normal (%),[10],95%
same,Population Pyknosed Nuclei (%),[10],15%
same,Population Tubulin-Different-Phenotype (%),[10],39%
same,Total Cell Count,[10],172
same,Population Apoptotic (%),[11],70%
same,Population Fragmented Nuclei (%),[11],26%
same,Population Healthy Nuclei (%),[11],59%
same,Population Hoechst High Intensity Objects (%),[11],5%
same,Population Membrane Permeable-Phenotype (%),[11],1%
same,Population Mitochondria Different-Phenotype (%),[11],5%
same,Population Mitotic Cells (%),[11],29%
same,Population Normal (%),[11],94%
same,Population Pyknosed Nuclei (%),[11],13%
same,Population Tubulin-Different-Phenotype (%),[11],38%
same,Total Cell Count,[11],129
same,Population Apoptotic (%),[12],46%
same,Population Fragmented Nuclei (%),[12],45%
same,Population Healthy Nuclei (%),[12],42%
same,Population Hoechst High Intensity Objects (%),[12],6%
same,Population Membrane Permeable-Phenotype (%),[12],9%
same,Population Mitochondria Different-Phenotype (%),[12],3%
same,Population Mitotic Cells (%),[12],53%
same,Population Normal (%),[12],93%
same,Population Pyknosed Nuclei (%),[12],12%
same,Population Tubulin-Different-Phenotype (%),[12],51%
same,Total Cell Count,[12],130
